An excerpt weighted towards active compounds, which were near 12% of everything screened.
ROMK primary: modulators of human ROMK potassium channel. Tet-inducible ROMK, thallium flux fluorescence; actives lie on both sides. B-score at 10 µM. actives 2% (n = 130,000). AID 1918;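 active = signal ratio slope over the read window, or its plate-corrected B-score, at least 3 SD from the plate mean, either direction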;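 note: B-score of the F/F0 ratio slope over 7 to 12 s after thallium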
Diaphorase act: diaphorase activation or chemical reduction counter-screen; Diaphorase/resazurin coupled assay, resorufin fluorescence, 16 min; active compounds read high; 1 = vehicle wells, 0 = NADH-free wells; activation factor at 20 µM; actives 0.005% (n = 190,000); AID 1229;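 active = diaphorase activity raised at least twofold by the compound at 20 µM; inactive = activation factor below 2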
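System – purified diaphorase enzyme from Clostridium kluyveri · Input – enzyme 0.07 U/mL final · Also added – final NADH 0.114 mM, resazurin 0.1 mM · Measured by – fluorescence of resorufin, 544 nm excitation, 590 nm emission · Timing – 16 min enzyme reaction, ambient temperature · Measure – resorufin increase flagging diaphorase activators or reducers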
Lmaj promast: inhibitors of Leishmania major promastigote growth. AID 1063. inhibition, % at 10 µM. actives 9% (n = 200,000). Leishmania major promastigotes, resazurin fluorescence viability; in the data active = inhibition above about 50%;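 note: promastigotes grown with compound for 44 hours at 28 °C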
Cl transport mod: KCC2 (human) Cl- transport modulation; AID 1456; Q9H2X9; B-score of Tl+ flux slope (higher = more flux/activation; lower = inhibition) at 10 µM; KCC2 cells, thallium flux FluoZin-2 fluorescence; actives 2.2% (n = 190,000);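 active = thallium flux slope and its plate-corrected score both differing from the plate sample mean at a set confidence after two filtering rounds, in either direction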;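 note: slope of fluorescence scaled to starting intensity during 10 to 20 s after thallium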
Target sequence (Q9H2X9 whole entry, looked up): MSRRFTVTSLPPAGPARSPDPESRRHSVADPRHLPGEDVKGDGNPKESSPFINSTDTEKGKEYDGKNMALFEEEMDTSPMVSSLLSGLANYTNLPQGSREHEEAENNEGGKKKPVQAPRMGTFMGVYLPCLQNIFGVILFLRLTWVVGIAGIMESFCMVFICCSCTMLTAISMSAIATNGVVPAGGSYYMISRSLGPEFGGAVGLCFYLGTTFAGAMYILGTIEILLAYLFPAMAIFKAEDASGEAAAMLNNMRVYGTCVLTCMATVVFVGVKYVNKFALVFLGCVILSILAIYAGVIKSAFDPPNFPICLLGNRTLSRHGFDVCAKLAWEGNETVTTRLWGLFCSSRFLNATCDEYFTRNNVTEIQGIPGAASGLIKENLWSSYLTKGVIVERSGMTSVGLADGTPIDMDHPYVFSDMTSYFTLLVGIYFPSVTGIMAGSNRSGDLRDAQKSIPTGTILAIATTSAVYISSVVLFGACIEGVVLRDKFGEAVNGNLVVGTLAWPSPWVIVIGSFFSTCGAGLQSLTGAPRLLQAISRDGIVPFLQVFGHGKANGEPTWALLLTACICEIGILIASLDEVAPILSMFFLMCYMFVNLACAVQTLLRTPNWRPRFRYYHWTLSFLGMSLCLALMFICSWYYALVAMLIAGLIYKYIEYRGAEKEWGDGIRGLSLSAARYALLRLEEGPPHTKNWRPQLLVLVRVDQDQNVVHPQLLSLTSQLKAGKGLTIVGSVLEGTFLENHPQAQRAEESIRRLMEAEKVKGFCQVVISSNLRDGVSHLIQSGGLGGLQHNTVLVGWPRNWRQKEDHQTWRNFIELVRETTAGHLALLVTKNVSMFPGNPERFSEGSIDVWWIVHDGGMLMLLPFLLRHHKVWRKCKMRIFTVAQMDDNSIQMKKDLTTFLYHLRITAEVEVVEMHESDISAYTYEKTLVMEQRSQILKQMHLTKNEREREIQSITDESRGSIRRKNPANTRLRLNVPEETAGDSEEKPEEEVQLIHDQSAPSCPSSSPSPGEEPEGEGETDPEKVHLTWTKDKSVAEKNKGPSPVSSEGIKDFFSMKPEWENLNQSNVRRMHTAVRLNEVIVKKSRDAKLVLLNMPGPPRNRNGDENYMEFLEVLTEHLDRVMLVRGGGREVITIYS
Diaph inh CS: inhibits diaphorase or chemically oxidizes, flagging diaphorase assay artifacts; inhibition, % at 20 µM; actives 0.69% (n = 190,000); diaphorase resazurin-to-resorufin fluorescence, NADH, 16 min; bacterial (C. kluyveri) enzyme, not human;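 active = primary screen inhibition at 20 µM above a set limit, cut at about 50% in these data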
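System: Diaphorase enzyme from Clostridium kluyveri | Amount: Enzyme working solution with 0.14 U/mL diaphorase | Benchmarks: No-NADH positive control and DMSO neutral control | Signal: Fluorescence of resorufin formed from resazurin, Ex 544/Em 590 nm | Schedule: 16-min room-temperature incubation before reading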
WT yeast gro inh: growth inhibition of WT yeast, mitochondrial fusion screen | mitochondrial fusion phenotypic screen, WT strain | inhibition, % at 10 µM | actives 2.1% (n = 190,000) | AID 1362; in the data active = inhibition above about 58%; tested in S. cerevisiae
Hits are given with their value; 0 = inactive; - = no result shown.

SMILES | ROMK primary | Diaphorase act | Lmaj promast | Cl transport mod | Diaph inh CS | WT yeast gro inh
Cn1c(N2CCOCC2)c(/C=N/OC(=O)c2ccc(F)cc2)c2ccccc21 | - | 0 | 100 | 0 | 0 | 0
COc1ccccc1NS(=O)(=O)c1cccc(C(=O)OCc2nc3ccccc3s2)c1 | 0 | 0 | 90 | 0 | 0 | 0
COc1ccc(C(O)c2coc3ccc(O)c(CN(C)C)c23)cc1 (stereo not given) | - | 0 | 100 | 0 | 0 | 0
O=C(O)CSCC(=O)N1CCN(S(=O)(=O)c2ccccc2)CC1 | 0 | 0 | 0 | 0 | 0 | 0
Cc1cccc(OCC(=O)N2CCN(C(=O)CCC3CCCC3)CC2)c1 | 0 | 0 | 0 | 0 | 0 | 0
N#CC1=C(N)N=C(SCc2cccc3ccccc23)C(C(N)=O)C12CCCCC2 (stereo not given) | 0 | 0 | 100 | 0 | 0 | 0
Cc1ccc(Cl)cc1NC(=O)CCC(=O)Nc1cc(Cl)ccc1C | 0 | 0 | 0 | 0 | 0 | 0
CC(C)Oc1ccc(CNCCC2(C(C)C)CCOC(C)(C)C2)cc1 (stereo not given) | 0 | 0 | 95 | 0 | 0 | 0
Cc1ccc(NC(=O)CN(C)C(=O)c2ccc(S(=O)(=O)N(C)c3ccccc3)cc2)cc1 | 0 | 0 | 0 | 0 | 0 | 0
O=C(Nc1ccccc1)N1CCCC1 | 0 | 0 | 97 | 0 | 0 | 0
O=C(c1ccco1)N1CCN(C(=O)c2ccc(COc3ccc(Cl)cc3Cl)o2)CC1 | - | - | 0 | -3.4 | - | -
COc1cccc(-c2cc(C(=O)Nc3cc(OC)c(OC)c(OC)c3)no2)c1 | - | 0 | 51.0 | 0 | 0 | 0
COC(=O)Nc1[nH]ncc1[N+](=O)[O-] | - | 0 | 0 | 0 | 0 | 0
O=C(NCC(c1cccnc1)N1CCN(c2ccc(F)cc2)CC1)OCc1ccccc1 (stereo not given) | 0 | 0 | 99 | - | 0 | 0
CC(=O)Oc1ccccc1N(C(C)=O)S(=O)(=O)c1ccc(C)cc1 | 0 | 0 | 0 | 0 | 0 | 0
CN(C)N1C(=O)CC(N2CCCCC2)C1=O (stereo not given) | 0 | 0 | 0 | 0 | 0 | 0
CCOC(=O)C(C(=O)Nc1cccc(C)c1)C1CCCCC1 (stereo not given) | 0 | 0 | 0 | 0 | 0 | 0
CCOc1ccccc1NC(=O)c1cccc(NC(=O)c2ccco2)c1 | - | 0 | 100 | 0 | 0 | 0
CC12C(=O)N(c3cccc(OC(=O)c4ccco4)c3)C(=O)C1C1c3ccccc3C2c2ccccc21 (stereo not given) | 0 | 0 | 0 | 0 | 0 | 0
COc1cccc(/C=N/NC(=S)NC2CC3CC2C2C=CCC32)c1O (stereo not given) | 0 | - | - | 0 | - | -
CCOc1ccc(NC(=O)CN2CCN(CC(=O)Nc3ccc(Cl)c(C(F)(F)F)c3)CC2)cc1 | 0 | 0 | 0 | 0 | 0 | 0
CC1CC(C)(C)NC(=S)N1CC(=O)N1CCN(Cc2ccc3c(c2)OCO3)CC1 (stereo not given) | 0 | 0 | 0 | 0 | 0 | 0
COc1ccc(C(=O)NCC(=O)OCC(=O)Nc2ccc(C)c(S(=O)(=O)N(C)C)c2)cc1OC | - | - | - | 0 | - | -
O=[N+]([O-])c1ccc(N2CCCCCC2)c(S(=O)(=O)N2CCCCC2)c1 | - | 0 | 0 | 0 | 0 | 0
COc1ccc(N(CC(=O)NCCC2=CCCCC2)S(=O)(=O)c2ccccc2)cc1OC | 0 | 0 | 73.4 | 0 | 0 | 0
SMILES | ROMK primary | Diaphorase act | Lmaj promast | Cl transport mod | Diaph inh CS | WT yeast gro inh
COc1ccc(Sc2ccccc2CN(C)C)cc1OC | 0 | 0 | 0 | 0 | 0 | 0
CCOC(=O)N1CCN(c2ccc3nnnn3n2)CC1 | - | 0 | 0 | 0 | 0 | 0
O=C(NC(=Nc1nc2ccccc2o1)NC(=O)c1ccccc1)c1ccccc1 | 0 | 0 | 0 | 0 | 0 | 0
CCOC(=O)C(=Cc1ccc(Br)cc1)C(=O)OCC | - | - | - | 0 | - | -
CO/N=C(\c1nonc1N)N1CCN(c2ccc(Cl)cc2[N+](=O)[O-])CC1 | - | 0 | 0 | 0 | 0 | 75
O=c1oc2cc(Oc3ccc(C(F)(F)F)cc3[N+](=O)[O-])ccc2c2c1CCCC2 | 0 | 0 | 0 | 0 | 0 | 0
Cc1ccc(-n2nnnc2SCC(=O)N2CCCCC2)cc1 | 0 | 0 | 0 | 0 | 0 | 0
Cc1cc(=O)n2[nH]c(-c3ccc(F)cc3)cc2n1 | - | 0 | 0 | 0 | 0 | 59.6
O=C(Cc1ccccc1)NC(NCCc1ccccc1)C(Cl)(Cl)Cl (stereo not given) | - | 0 | 97.9 | 0 | 0 | 0
